Columns and labels:
[1] = Cytotoxicity against mouse betaTC3 cells assessed as cell viability at 25 uM after 48 hrs by MTT assay relative to control; format: cell-based, Beta-TC3; details: read-out: Activity
Summary of the method: (§1)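 βTC-3 insulinoma cells seeded at 10,000 per well and cultured 24 and 48 h before exposure to natural LPC species or 2-methoxy sulfur analogues at 10 or 25 µM. Incubation for 24 or 48 h. Viability measured by MTT colorimetric assay and expressed as % of untreated cells, mean ± SD of four independent experimental repeats.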

[2] = Cytotoxicity against mouse betaTC3 cells assessed as cell viability at 25 uM after 24 hrs by MTT assay relative to control; format: cell-based, Beta-TC3; details: read-out: Activity; summary of the method: as §1
[3] = Cytotoxicity against mouse betaTC3 cells assessed as cell viability at 10 uM after 48 hrs by MTT assay relative to control; format: cell-based, Beta-TC3; details: read-out: Activity; summary of the method: as §1
[4] = Cytotoxicity against mouse betaTC3 cells assessed as cell viability at 10 uM after 24 hrs by MTT assay relative to control; format: cell-based, Beta-TC3; details: read-out: Activity; summary of the method: as §1
[5] = Cytotoxicity against mouse betaTC3 cells assessed as cellular membrane damage at 10 uM after 24 hrs by LDH release assay; format: cell-based; details: beta-tc3, 24 h
Summary of the method: (§2)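 βTC-3 insulinoma cells seeded at 10,000 per well and cultured 24 or 48 h, then exposed to compound for 24 h. LDH in the medium measured as a marker of membrane damage. Release expressed as percentage of that from cells given methanol alone. Mean ± SD, n = 4; significance taken at p < 0.05.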

[6] = Cytotoxicity against mouse betaTC3 cells assessed as cellular membrane damage at 25 uM after 24 hrs by LDH release assay; format: cell-based; details: beta-tc3, 24 h; summary of the method: as §2

Structure (SMILES) | viability at 48 h, 25 µM [1] [%] | viability at 24 h, 25 µM [2] [%] | viability at 48 h, 10 µM [3] [%] | viability at 24 h, 10 µM [4] [%] | Activity [5] | Activity [6] [%]
CCCCCCCC/C=C\CCCCCCCC(=O)OCC(COP(=O)([S-])OCC[N+](C)(C)C)OC (racemic) | 133 | 144 | 92.4 | 121 |  | 
CCCCCCCCCCCCCCCCCC(=O)OC[C@@H](O)COP(=O)([O-])OCC[N+](C)(C)C | 29.5 | 38.7 | 59.3 | 88.8 | Toxic | 
CCCCCCCCCCCCCCCC(=O)OCC(COP(=O)([S-])OCC[N+](C)(C)C)OC (racemic) | 44.2 | 60.4 | 87.7 | 105 |  | 
CCCCCCCC/C=C\CCCCCCCC(=O)OC[C@@H](O)COP(=O)([O-])OCC[N+](C)(C)C | 68.5 | 81.1 | 93.4 | 130 |  | 9.04
CCCCCCCCCCCCCCCC(=O)OCC(COP(=S)([S-])OCC[N+](C)(C)C)OC (racemic) | 37.4 | 58.7 | 100 | 112 |  | 
CCCCCCCCCCCC(=O)OC[C@@H](O)COP(=O)([O-])OCC[N+](C)(C)C [LYSOPHOSPHATIDYLCHOLINE] | 67.1 | 83 | 86.1 | 106 |  | 16.8
CCCCCCCCCCCCCCCCCC(=O)OCC(COP(=S)([S-])OCC[N+](C)(C)C)OC (racemic) | 38.9 | 63.1 | 96.8 | 85.8 |  | 
CCCCCCCCCCCC(=O)OCC(COP(=S)([S-])OCC[N+](C)(C)C)OC (racemic) | 41.8 | 83.7 | 98.2 | 87.1 |  | 
CCCCCCCCCCCC(=O)OCC(COP(=O)([S-])OCC[N+](C)(C)C)OC (racemic) | 71.1 | 90.7 | 106 | 90.2 |  | 
CCCCCCCCCCCCCC(=O)OCC(COP(=S)([S-])OCC[N+](C)(C)C)OC (racemic) | 35.8 | 64.7 | 87.9 | 104 |  | 
CCCCCCCCCCCCCCCCCC(=O)OCC(COP(=O)([S-])OCC[N+](C)(C)C)OC (mixture of isomers) | 50.9 | 82.9 | 61.4 | 90.3 |  | 
CCCCCCCCCCCCCC(=O)OC[C@@H](O)COP(=O)([O-])OCC[N+](C)(C)C [LYSOPHOSPHATIDYLCHOLINE] | 7.5 | 26.3 | 53.1 | 75.5 | Toxic | 
CCCCCCCCCCCCCC(=O)OCC(COP(=O)([S-])OCC[N+](C)(C)C)OC (mixture of isomers) | 41.1 | 73.7 | 101 | 112 |  | 
CCCCCCCC/C=C\CCCCCCCC(=O)OCC(COP(=S)([S-])OCC[N+](C)(C)C)OC (racemic) | 112 | 111 | 95.9 | 90.5 |  | 
CCCCCCCCCCCCCCCC(=O)OC[C@@H](O)COP(=O)([O-])OCC[N+](C)(C)C | 20.1 | 29.7 | 59.8 | 73.1 | Toxic | 16.8

— ChEMBL document CHEMBL3091382, “The chemical synthesis and cytotoxicity of new sulfur analogues of 2-methoxy-lysophosphatidylcholine” (Bioorg Med Chem Lett, 2013)
